Assay results as given in ChEMBL document CHEMBL4251682, “Nitric Oxide Inhibitory Sesquiterpenoids and Its Dimers from Artemisia freyniana” (J Nat Prod, 2018).

Columns and labels:
DU-145 = test: Cytotoxicity against human DU145 cells by MTT assay; assay type: functional, cell-based
In short: (§1)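 MTT-based growth inhibition of HCT116 and DU145 cells following an established protocol, with taxol as positive control.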

RAW264.7 [1] = test: Cytotoxicity against mouse RAW264.7 cells assessed as effect on cell viability at 50 uM by MTT assay; assay type: cell-based; conditions: raw264.7, 50 µM
HCT-116 = test: Cytotoxicity against human HCT116 cells by MTT assay; assay type: functional, cell-based; in short: as §1
RAW264.7 [2] = test: Inhibition of LPS-induced nitric oxide production in mouse RAW264.7 cells after 24 hrs by Griess assay; assay type: functional, cell-based; conditions: RAW264.7, 24 h

| Structure (SMILES) | IC50 (DU-145) [µM] | Activity (RAW264.7 [1]) | IC50 (HCT-116) [µM] | IC50 (RAW264.7 [2]) [µM] |
| --- | --- | --- | --- | --- |
| C=C(C(=O)O)[C@H]1C[C@@]23O[C@@]2(C)CCC[C@]3(C)C[C@@H]1OC(C)=O | > 50 | Non-Toxic | > 50 | – |
| C=C(C(=O)O)[C@@H]1C[C@@H]2O[C@@]23CCC[C@H](C)[C@@]3(C)C1 | > 50 | Non-Toxic | > 50 | 10.8 |
| C[C@@H]1C[C@H]2[C@@H]3CCC4=CC(=O)C=C[C@]4(C)[C@@]3(F)[C@@H](O)C[C@]2(C)[C@@]1(O)C(=O)CO [DEXAMETHASONE] | – | – | – | 10.7 |
| C=C(C(=O)O)[C@@H]1CC=C2[C@H](O)CC[C@H](C)[C@@]2(C)C1 | > 50 | Non-Toxic | > 50 | 18.9 |
